Results reported in ChEMBL document CHEMBL4406803, “A- and D-Ring Structural Modifications of an Androsterone Derivative Inhibiting 17β-Hydroxysteroid Dehydrogenase Type 3: Chemical Synthesis and Structure-Activity Relationships” (J Med Chem, 2019).

How the values were obtained:
[1] = target: T1, 17-beta-hydroxysteroid dehydrogenase type 3 (Homo sapiens) (UniProt P37058); experiment: Inhibition of 17beta-HSD3 (unknown origin) expressed in human LNCAP cells assessed as reduction in [14C]-testosterone formation from [14C]-4-androstene-3,17-dione at 0.1 uM measured after 1 hr relative to control; type: cell-based
T1 sequence (whole entry): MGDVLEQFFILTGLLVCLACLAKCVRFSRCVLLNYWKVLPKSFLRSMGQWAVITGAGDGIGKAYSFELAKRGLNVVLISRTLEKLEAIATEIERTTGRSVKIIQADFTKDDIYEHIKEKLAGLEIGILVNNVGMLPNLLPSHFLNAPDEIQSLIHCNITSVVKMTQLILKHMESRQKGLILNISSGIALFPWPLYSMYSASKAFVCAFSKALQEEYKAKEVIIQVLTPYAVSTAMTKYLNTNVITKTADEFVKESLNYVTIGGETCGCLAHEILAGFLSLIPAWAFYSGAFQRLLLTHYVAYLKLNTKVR
Outline: (§1)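 LNCaP cells stably transfected with 17β-HSD3 were plated at 10,000 per well in hygromycin-free medium and grown 2 days. They were then given 15 nM [14C]-4-androstenedione plus inhibitor at 0.1, 0.5 or 1.0 µM (0.05% DMSO final) for 1 h. Steroids were ether-extracted, separated by TLC and quantified by radioimaging. Results are % inhibition of conversion to T.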

[2] = target: T1, 17-beta-hydroxysteroid dehydrogenase type 3 (Homo sapiens); experiment: Inhibition of 17beta-HSD3 (unknown origin) expressed in human LNCAP cells assessed as reduction in [14C]-testosterone formation from [14C]-4-androstene-3,17-dione at 0.5 uM measured after 1 hr relative to control; type: cell-based; outline: as §1
LAPC4 [3] = experiment: Androgenic activity in human LAPC4 cells expressing androgen receptor assessed as effect on cell proliferation at 0.5 uM supplemented with fresh medium containing compounds every 3 days for 7 days by MTS assay (reference value: 100%); type: ADME, cell-based; settings: lapc4, 168 h
Outline: (§2)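 Androgen-dependent LAPC-4 cells were seeded at 5,000 per well in IMDM with 5% dextran-coated charcoal-treated FBS and pre-incubated 24 h at 37 °C, 5% CO2. Compounds were added from DMSO stock at 0.1, 0.5 and 1.0 µM, with 0.05% DMSO in controls. Incubation lasted 7 days, with a medium change at day 3. Growth was read by MTS (4 h, 490 nm) as % of untreated control (100%), in triplicate.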

LAPC4 [4] = experiment: Androgenic activity in human LAPC4 cells expressing androgen receptor assessed as effect on cell proliferation at 1 uM supplemented with fresh medium containing compounds every 3 days for 7 days by MTS assay (reference value: 100%); type: ADME, cell-based; settings: lapc4, 168 h; outline: as §2
[5] = target: T1, 17-beta-hydroxysteroid dehydrogenase type 3 (Homo sapiens); experiment: Inhibition of 17beta-HSD3 (unknown origin) expressed in human LNCAP cells assessed as reduction in [14C]-testosterone formation from [14C]-4-androstene-3,17-dione at 1 uM measured after 1 hr relative to control; type: cell-based; outline: as §1
LAPC4 [6] = experiment: Androgenic activity in human LAPC4 cells expressing androgen receptor assessed as effect on cell proliferation at 0.1 uM supplemented with fresh medium containing compounds every 3 days for 7 days by MTS assay (reference value: 100%); type: ADME, cell-based; settings: lapc4, 168 h; outline: as §2
[7] = target: T2, 17-beta-hydroxysteroid dehydrogenase type 3 (Homo sapiens, UniProt P37058); experiment: Inhibition of 17beta-HSD3 (unknown origin) expressed in human LNCAP cells assessed as reduction in [14C]-testosterone formation from [14C]-4-androstene-3,17-dione measured after 1 hr; type: cell-based
T2 sequence (P37058 whole entry): T1 sequence (whole entry)
Outline: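 Transfected LNCaP[17β-HSD3] cells were incubated 1 h with 15 nM [14C]-4-androstenedione and inhibitor at seven concentrations (0.001–5.0 µM; 0.05% DMSO). [14C]-T formation was measured by TLC and radioimaging. IC50 was obtained by curve fitting, averaging two independent experiments in triplicate.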

Compound | inhibition [1] | inhibition [2] | Activity (LAPC4 [3]) | Activity (LAPC4 [4]) | inhibition [5] | Activity (LAPC4 [6]) | IC50 [7]
CC1CN(S(=O)(=O)c2ccccc2C(F)(F)F)C(C)CN1C[C@@]1(O)CC[C@@]2(C)[C@@H](CC[C@@H]3[C@@H]2CC[C@]2(C)[C@@H](O)[C@H](F)C[C@@H]32)C1 (stereo partly specified) | 12% | 58% | 149.7% | 142.4% | 70% | 153.6% | 
CC1CN(S(=O)(=O)c2ccccc2C(F)(F)F)C(C)CN1CC(F)c1ccc2c(c1)CC[C@@H]1[C@@H]2CC[C@]2(C)C(=O)CC[C@@H]12 (mixture of isomers) | 30% | 80% |  |  | 90% |  | 250 nM
CC1CN(S(=O)(=O)c2ccccc2C(F)(F)F)C(C)CN1C[C@@]1(O)CC[C@@]2(C)[C@@H](CC[C@@H]3[C@@H]2CC[C@]2(C)[C@@H](O)CC[C@@H]32)C1 (stereo partly specified) | 38% | 78% | 88.1% | 31.3% | 94% | 116.4% | 190 nM
CC1CN(S(=O)(=O)c2ccccc2C(F)(F)F)C(C)CN1C[C@@]1(O)CC[C@@]2(C)[C@@H](CC[C@@H]3[C@@H]2CC[C@@]2(C)[C@H]3CC[C@@]23CO3)C1 (stereo partly specified) | 5% | 10% | 61.2% | 49.3% | 20% | 92.6% | 
C#C[C@]1(O)CC[C@H]2[C@@H]3CC[C@H]4C[C@@](O)(CN5CC(C)N(S(=O)(=O)c6ccccc6C(F)(F)F)CC5C)CC[C@]4(C)[C@H]3CC[C@@]21C (stereo partly specified) | 5% | 30% | 95.8% | 81.2% | 40% | 130.9% | 
CO[C@H]1CC[C@H]2[C@@H]3CC[C@H]4C[C@@](O)(CN5CC(C)N(S(=O)(=O)c6ccccc6C(F)(F)F)CC5C)CC[C@]4(C)[C@H]3CC[C@]12C (stereo partly specified) | 10% | 18% |  |  | 30% |  | 
CC1CN(S(=O)(=O)c2ccccc2C(F)(F)F)C(C)CN1CC(O)c1ccc2c(c1)CC[C@@H]1[C@@H]2CC[C@]2(C)C(=O)CC[C@@H]12 (single isomer, unassigned; diastereomer A) [listing 1 of 2 here] | 50% | 95% |  |  | 98% |  | 
CC1CN(S(=O)(=O)c2ccccc2C(F)(F)F)C(C)CN1C[C@@]1(O)CC[C@@]2(C)[C@@H](CC[C@@H]3[C@@H]2CC[C@]2(C)[C@@H](O)[C@H](O)C[C@@H]32)C1 (stereo partly specified) | 20% | 48% | 54.1% | 43.8% | 55% | 90.8% | 
CC1CN(S(=O)(=O)c2ccccc2C(F)(F)F)C(C)CN1C[C@@]1(O)CC[C@@]2(C)[C@@H](CC[C@@H]3[C@@H]2CC[C@]2(C)C(=O)[C@H](O)C[C@@H]32)C1 (stereo partly specified) | 0% | 60% | 83.1% | 69.3% | 80% | 114% | 
CC1CN(S(=O)(=O)c2ccccc2C(F)(F)F)C(C)CN1CC(O)c1ccc2c(c1)CC[C@@H]1[C@@H]2CC[C@]2(C)C(=O)CC[C@@H]12 (single isomer, unassigned; diastereomer A) [listing 2 of 2 here] |  |  | 94.9% | 81.9% |  | 115% | 140 nM
